This is an account of results in ChEMBL document CHEMBL5661979, “Pharmacological inhibition of BMK1 suppresses tumor growth through promyelocytic leukemia protein” (Cancer Cell, 2010).

Each structure is given as a SMILES string. Active and inactive are the calls of the source. No cut-off for these calls is given here. Bounds are passed on as bounds.

Series [1] addresses ALK tyrosine kinase receptor (Homo sapiens) (UniProt Q9UM73). The series can be described thus: Inhibition of ALK (unknown origin) assessed as remaining activity at 10 uM by ATP-competition binding assay relative to control.
The target in series [2] is Ribosomal protein S6 kinase alpha-3 (Homo sapiens, UniProt P51812). The series can be described thus: Inhibition of RSK2 domain 2 in human HeLa cells lysate pre incubated for 15 mins followed by ATP acyl phosphate probe addition and measured after 10 mins by LC-MS/MS analysis. Format: subcellular.
Chain of Ribosomal protein S6 kinase alpha-3 (P51812 whole entry, the tested form may be a part): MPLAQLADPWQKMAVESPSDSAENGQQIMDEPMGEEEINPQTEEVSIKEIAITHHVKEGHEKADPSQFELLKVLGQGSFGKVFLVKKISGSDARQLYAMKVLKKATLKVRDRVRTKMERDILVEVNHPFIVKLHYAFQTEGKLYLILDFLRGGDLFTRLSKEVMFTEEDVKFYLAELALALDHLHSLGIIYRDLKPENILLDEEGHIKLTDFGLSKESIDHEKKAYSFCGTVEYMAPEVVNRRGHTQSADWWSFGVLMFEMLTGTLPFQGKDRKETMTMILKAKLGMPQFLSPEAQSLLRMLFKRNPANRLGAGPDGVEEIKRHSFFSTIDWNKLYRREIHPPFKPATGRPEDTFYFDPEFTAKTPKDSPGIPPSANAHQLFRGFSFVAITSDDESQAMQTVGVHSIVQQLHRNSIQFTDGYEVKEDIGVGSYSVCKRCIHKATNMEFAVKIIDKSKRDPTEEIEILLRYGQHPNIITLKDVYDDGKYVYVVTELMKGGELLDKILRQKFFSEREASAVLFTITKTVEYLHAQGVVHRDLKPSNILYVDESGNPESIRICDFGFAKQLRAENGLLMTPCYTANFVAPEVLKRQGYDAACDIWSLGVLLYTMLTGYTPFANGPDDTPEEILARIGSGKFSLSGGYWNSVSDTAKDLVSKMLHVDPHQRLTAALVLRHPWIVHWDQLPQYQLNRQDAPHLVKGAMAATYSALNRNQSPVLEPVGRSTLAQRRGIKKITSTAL
Series [3] deals with Interferon-induced, double-stranded RNA-activated protein kinase (Homo sapiens, UniProt P19525). The series can be described thus: Inhibition of PKR in human HeLa cells lysate pre incubated for 15 mins followed by ATP acyl phosphate probe addition and measured after 10 mins by LC-MS/MS analysis. The class given is subcellular.
Chain of Interferon-induced, double-stranded RNA-activated protein kinase (P19525 whole entry): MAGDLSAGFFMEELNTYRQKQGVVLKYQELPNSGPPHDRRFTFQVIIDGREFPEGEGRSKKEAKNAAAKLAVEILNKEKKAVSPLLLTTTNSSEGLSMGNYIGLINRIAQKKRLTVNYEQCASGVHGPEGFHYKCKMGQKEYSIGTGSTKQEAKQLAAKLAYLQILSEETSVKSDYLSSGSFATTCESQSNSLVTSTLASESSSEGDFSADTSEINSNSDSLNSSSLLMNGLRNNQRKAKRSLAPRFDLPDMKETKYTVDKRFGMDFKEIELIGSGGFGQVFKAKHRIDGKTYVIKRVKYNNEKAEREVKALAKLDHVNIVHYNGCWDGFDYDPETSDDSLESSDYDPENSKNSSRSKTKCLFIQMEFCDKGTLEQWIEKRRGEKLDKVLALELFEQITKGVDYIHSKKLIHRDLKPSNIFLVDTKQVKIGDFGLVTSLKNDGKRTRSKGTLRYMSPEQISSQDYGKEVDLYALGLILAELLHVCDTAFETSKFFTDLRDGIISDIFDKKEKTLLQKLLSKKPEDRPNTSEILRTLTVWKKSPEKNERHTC
Series [4] deals with Serine-protein kinase ATM (Homo sapiens, UniProt Q13315). As to the kind of experiment: Inhibition of ATM in human HeLa cells lysate pre incubated for 15 mins followed by ADP acyl phosphate probe addition and measured after 10 mins by LC-MS/MS analysis. Format: subcellular. The procedure, abridged: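 KiNativ-type profiling in HeLa lysate (5 mg/mL total protein). Lysate preincubated 15 min with inhibitor at 50, 10, 2, 0.8 or 0 μM, then ATP or ADP acylphosphate probe added (5 μM final) for 10 min. Reaction stopped with urea and analysed by targeted MS, using up to four fragment ions per kinase peptide-probe conjugate. % inhibition calculated against untreated lysate. Duplicate reactions.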

The target of series [5] is Inhibitor of nuclear factor kappa-B kinase subunit beta (Homo sapiens, UniProt O14920). The series can be described thus: Inhibition of IKKB in human HeLa cells lysate pre incubated for 15 mins followed by ADP acyl phosphate probe addition and measured after 10 mins by LC-MS/MS analysis. The class given is subcellular.
The target in series [6] is PAN2-PAN3 deadenylation complex subunit PAN3 (Homo sapiens, UniProt Q58A45). As to the kind of experiment: Inhibition of PAN3 in human HeLa cells lysate pre incubated for 15 mins followed by ADP acyl phosphate probe addition and measured after 10 mins by LC-MS/MS analysis. The class given is subcellular.
Chain of PAN2-PAN3 deadenylation complex subunit PAN3 (Q58A45 whole entry, one chain of several): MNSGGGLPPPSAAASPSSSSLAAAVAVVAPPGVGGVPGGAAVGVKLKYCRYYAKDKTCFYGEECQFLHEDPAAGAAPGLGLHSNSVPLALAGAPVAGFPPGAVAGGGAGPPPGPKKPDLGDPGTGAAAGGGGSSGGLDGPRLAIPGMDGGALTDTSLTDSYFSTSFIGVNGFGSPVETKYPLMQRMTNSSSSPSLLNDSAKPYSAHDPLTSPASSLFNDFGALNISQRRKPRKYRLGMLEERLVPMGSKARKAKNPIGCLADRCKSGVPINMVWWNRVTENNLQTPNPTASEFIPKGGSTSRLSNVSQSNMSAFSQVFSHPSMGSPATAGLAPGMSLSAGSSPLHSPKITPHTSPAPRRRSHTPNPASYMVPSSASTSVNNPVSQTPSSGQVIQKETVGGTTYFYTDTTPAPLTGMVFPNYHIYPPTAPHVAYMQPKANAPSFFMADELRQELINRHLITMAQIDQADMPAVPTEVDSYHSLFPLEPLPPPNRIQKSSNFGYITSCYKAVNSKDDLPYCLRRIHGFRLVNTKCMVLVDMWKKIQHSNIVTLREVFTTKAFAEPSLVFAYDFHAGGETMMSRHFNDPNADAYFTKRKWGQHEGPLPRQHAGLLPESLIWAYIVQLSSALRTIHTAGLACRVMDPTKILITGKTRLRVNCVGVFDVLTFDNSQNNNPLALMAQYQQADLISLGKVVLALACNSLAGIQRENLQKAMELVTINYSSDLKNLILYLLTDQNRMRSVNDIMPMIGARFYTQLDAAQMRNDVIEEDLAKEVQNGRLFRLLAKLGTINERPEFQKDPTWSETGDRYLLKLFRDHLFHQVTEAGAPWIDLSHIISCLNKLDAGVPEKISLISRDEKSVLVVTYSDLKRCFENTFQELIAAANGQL
Series [7] deals with Serine/threonine-protein kinase D2 (Homo sapiens, UniProt Q9BZL6). The series can be described thus: Inhibition of PKD2 in human HeLa cells lysate pre incubated for 15 mins followed by ADP acyl phosphate probe addition and measured after 10 mins by LC-MS/MS analysis. Format: subcellular.
Series [8] concerns Serine/threonine-protein kinase PLK1 (Homo sapiens), P53350 [UNDEFINED MUTATION]. The series can be described thus: Inhibition of PLK1 splice variant in human HeLa cells lysate at 10 uM pre incubated for 15 mins followed by ADP acyl phosphate probe addition and measured after 10 mins by LC-MS/MS analysis relative to control. The note with it: time 25.0 min. Format: subcellular.

The target of series [9] is T1, Cyclin-dependent kinase 13 (Homo sapiens, UniProt Q14004). As to the kind of experiment: Inhibition of CHED in human HeLa cells lysate at 10 uM pre incubated for 15 mins followed by ADP acyl phosphate probe addition and measured after 10 mins by LC-MS/MS analysis relative to control. Format: subcellular. The conditions noted are these: time 25.0 min. The procedure, abridged:
(§1)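 KiNativ profiling in HeLa lysate (5 mg/mL total protein). Lysate incubated 15 min with inhibitor at 50, 10, 2, 0.8 or 0 μM. ATP or ADP acylphosphate probe then added (5 μM final) and reacted 10 min. Reaction stopped with urea and analysed by targeted MS, using up to four fragment ions per kinase peptide-probe conjugate. % inhibition taken against untreated lysate. Run in duplicate.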

The target of series [10] is T1, Cyclin-dependent kinase 13. The series can be described thus: Inhibition of CHED in human HeLa cells lysate at 2 uM pre incubated for 15 mins followed by ADP acyl phosphate probe addition and measured after 10 mins by LC-MS/MS analysis relative to control. Format: subcellular. The note with it: time 25.0 min. The procedure, abridged:
as §1

Series [11] concerns the target Serine/threonine-protein kinase 3/4 (Homo sapiens) (UniProt Q13043+Q13188). The series can be described thus: Inhibition of MST1/2 in human HeLa cells lysate at 50 uM pre incubated for 15 mins followed by ATP acyl phosphate probe addition and measured after 10 mins by LC-MS/MS analysis relative to control. Format: subcellular. The note with it: time 25.0 min.
A short description of series [12]: Inhibition of KHS1/2 in human HeLa cells lysate at 50 uM pre incubated for 15 mins followed by ATP acyl phosphate probe addition and measured after 10 mins by LC-MS/MS analysis relative to control. The note with it: 25 min, condition cancer.
The target of series [13] is Cyclin-dependent kinase 10 (Homo sapiens, UniProt Q15131). The series can be described thus: Inhibition of CDK10 in human HeLa cells lysate at 50 uM pre incubated for 15 mins followed by ATP acyl phosphate probe addition and measured after 10 mins by LC-MS/MS analysis relative to control. The class given is subcellular. The conditions noted are these: time 25.0 min. In outline:
as §1

Series [14] deals with Serine/threonine-protein kinase SMG1 (Homo sapiens, UniProt Q96Q15). The series can be described thus: Inhibition of SMG1 in human HeLa cells lysate at 50 uM pre incubated for 15 mins followed by ATP acyl phosphate probe addition and measured after 10 mins by LC-MS/MS analysis relative to control. The class given is subcellular. The note with it: time 25.0 min.
For series [15], the target named is Cyclin-dependent kinase 8/19 (Homo sapiens, UniProt P49336+Q9BWU1). The series can be described thus: Inhibition of CDK8/CDK11 in human HeLa cells lysate at 2 uM pre incubated for 15 mins followed by ATP acyl phosphate probe addition and measured after 10 mins by LC-MS/MS analysis relative to control. Format: subcellular. The note with it: time 25.0 min. In outline:
as §1

The target of series [16] is Serine/threonine-protein kinase Nek1 (Homo sapiens) (UniProt Q96PY6). The series can be described thus: Inhibition of NEK1 in human HeLa cells lysate at 2 uM pre incubated for 15 mins followed by ATP acyl phosphate probe addition and measured after 10 mins by LC-MS/MS analysis relative to control. The class given is subcellular. The note with it: time 25.0 min.
The target of the next series is Ephrin type-A receptor 2 (Homo sapiens, UniProt P29317). The series can be described thus: Inhibition of EphA2 in human HeLa cells lysate at 2 uM pre incubated for 15 mins followed by ATP acyl phosphate probe addition and measured after 10 mins by LC-MS/MS analysis relative to control. The class given is subcellular. The note with it: time 25.0 min.
Chain of Ephrin type-A receptor 2 (P29317 whole entry): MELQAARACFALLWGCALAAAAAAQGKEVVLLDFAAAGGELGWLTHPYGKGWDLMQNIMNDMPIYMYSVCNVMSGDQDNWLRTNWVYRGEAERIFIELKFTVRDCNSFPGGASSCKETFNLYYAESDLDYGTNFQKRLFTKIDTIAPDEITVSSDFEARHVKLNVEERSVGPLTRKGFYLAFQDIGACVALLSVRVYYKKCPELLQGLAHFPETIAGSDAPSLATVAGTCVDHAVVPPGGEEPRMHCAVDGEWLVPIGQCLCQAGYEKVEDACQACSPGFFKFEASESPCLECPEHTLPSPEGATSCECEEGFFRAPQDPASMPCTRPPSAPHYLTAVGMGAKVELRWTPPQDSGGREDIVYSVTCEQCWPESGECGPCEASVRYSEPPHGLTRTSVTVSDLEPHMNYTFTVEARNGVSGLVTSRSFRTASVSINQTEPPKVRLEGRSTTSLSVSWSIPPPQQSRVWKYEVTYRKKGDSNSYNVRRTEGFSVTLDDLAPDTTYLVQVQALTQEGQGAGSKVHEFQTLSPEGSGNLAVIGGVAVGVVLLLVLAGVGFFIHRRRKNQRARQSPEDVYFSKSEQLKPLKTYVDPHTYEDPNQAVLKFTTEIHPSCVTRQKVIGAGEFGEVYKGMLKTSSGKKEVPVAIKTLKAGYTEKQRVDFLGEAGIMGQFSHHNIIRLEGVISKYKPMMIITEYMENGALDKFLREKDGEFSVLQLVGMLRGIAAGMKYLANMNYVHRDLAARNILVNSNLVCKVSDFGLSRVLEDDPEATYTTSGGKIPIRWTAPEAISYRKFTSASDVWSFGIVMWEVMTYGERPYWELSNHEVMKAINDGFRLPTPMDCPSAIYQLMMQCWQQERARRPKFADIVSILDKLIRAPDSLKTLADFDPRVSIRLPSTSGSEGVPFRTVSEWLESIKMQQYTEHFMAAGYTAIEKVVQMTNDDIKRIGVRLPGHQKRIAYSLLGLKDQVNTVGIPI
In series [17] the target is Mitogen-activated protein kinase kinase kinase 5 (Homo sapiens) (UniProt Q99683). The series can be described thus: Inhibition of MAP3K5 in human HeLa cells lysate at 2 uM pre incubated for 15 mins followed by ATP acyl phosphate probe addition and measured after 10 mins by LC-MS/MS analysis relative to control. Format: subcellular. The note with it: time 25.0 min.
Series [18] can be described thus: Tmax in Sprague-Dawley rat at 2 mg/kg, po measured up to 8 hrs by LC-MS/MS analysis. Format: ADME, organism-based. The note with it: in vivo.
Series [19] can be described thus: Plasma concentration in C57Bl/6 mouse at 50 mg/kg, ip administered for 4 day and measured 8 hr post last dose by LC-MS/MS analysis. The class given is ADME, organism-based.
Series [20] is described as follows: Toxicity in C57Bl/6 mouse assessed as effect on globulin level at 50 mg/kg, ip for 14 days (reference value: 2.3 g/dl). The class given is organism-based. The note with it: in vivo, 336 h, time 14 day.
A further series deals with HeLa. As to the kind of experiment: Antitumor activity against human HeLa cells xenografted in NOD/SCID mouse assessed as reduction tumor growth at 50 mg/kg, ip administered on day 14 post implantation measured after 28 days. The note with it: time 14.0 day. Format: functional, organism-based. The procedure, abridged: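 HeLa cells (5×10^5, in DMEM) were injected s.c. into the right flank of 6-week-old Nod/Scid mice on day 0. Dosing was 50 mg/kg i.p. twice daily, starting on day 1, 7 or 14 and continuing to day 28; controls received carrier. 6 mice per treated group. Tumors were measured every 2–3 days.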

A further series relates to Lewis lung carcinoma. As to the kind of experiment: Antitumor activity against PML knock down mouse LL2 cells transfected with ad-PML allografted in C57Bl/6 mouse assessed as reduction tumor growth at 50 mg/kg, ip administered on day 8 post implantation measured after 20 days. The note with it: time 12.0 day.

T1 sequence (Q14004 whole entry, looked up, the tested form may be a part): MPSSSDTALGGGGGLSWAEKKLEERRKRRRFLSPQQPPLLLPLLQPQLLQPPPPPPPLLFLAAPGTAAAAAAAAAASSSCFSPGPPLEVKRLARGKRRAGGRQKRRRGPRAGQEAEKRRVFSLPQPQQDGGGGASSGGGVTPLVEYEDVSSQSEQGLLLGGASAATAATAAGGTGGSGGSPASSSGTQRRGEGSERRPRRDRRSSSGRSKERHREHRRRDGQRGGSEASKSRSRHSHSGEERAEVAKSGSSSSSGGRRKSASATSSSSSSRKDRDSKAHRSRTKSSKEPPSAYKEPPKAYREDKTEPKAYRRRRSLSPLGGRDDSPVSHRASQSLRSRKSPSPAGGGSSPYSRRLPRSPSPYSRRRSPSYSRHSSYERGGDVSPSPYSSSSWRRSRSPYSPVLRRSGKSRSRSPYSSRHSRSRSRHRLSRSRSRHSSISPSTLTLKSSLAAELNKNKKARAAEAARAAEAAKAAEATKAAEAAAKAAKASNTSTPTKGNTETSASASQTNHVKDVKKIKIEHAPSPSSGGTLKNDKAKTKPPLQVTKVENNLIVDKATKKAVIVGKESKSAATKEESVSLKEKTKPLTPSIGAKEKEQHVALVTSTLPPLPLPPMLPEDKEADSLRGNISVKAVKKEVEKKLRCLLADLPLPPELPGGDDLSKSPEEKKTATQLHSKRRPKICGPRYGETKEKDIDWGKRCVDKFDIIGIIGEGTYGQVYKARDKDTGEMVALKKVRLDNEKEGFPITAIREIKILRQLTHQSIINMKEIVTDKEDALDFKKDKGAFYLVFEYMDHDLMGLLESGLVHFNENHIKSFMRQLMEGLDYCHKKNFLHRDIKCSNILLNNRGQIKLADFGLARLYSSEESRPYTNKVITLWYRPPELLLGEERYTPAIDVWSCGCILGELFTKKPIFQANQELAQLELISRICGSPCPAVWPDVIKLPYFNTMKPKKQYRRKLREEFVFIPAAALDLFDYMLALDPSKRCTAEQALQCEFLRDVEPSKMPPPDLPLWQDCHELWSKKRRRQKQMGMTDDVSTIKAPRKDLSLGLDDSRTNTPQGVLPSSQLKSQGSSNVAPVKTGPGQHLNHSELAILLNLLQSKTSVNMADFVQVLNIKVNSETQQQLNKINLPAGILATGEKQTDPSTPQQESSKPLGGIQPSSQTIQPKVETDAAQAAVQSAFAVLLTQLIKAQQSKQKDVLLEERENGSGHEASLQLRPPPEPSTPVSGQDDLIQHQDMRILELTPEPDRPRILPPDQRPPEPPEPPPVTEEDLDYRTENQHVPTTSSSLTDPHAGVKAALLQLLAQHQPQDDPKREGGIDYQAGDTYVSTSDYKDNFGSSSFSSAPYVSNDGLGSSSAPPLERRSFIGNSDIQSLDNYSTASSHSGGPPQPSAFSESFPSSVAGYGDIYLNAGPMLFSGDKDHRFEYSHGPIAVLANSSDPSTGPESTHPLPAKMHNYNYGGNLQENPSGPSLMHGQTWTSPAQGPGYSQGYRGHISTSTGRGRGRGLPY
Chain of Cyclin-dependent kinase 10 (Q15131 whole entry): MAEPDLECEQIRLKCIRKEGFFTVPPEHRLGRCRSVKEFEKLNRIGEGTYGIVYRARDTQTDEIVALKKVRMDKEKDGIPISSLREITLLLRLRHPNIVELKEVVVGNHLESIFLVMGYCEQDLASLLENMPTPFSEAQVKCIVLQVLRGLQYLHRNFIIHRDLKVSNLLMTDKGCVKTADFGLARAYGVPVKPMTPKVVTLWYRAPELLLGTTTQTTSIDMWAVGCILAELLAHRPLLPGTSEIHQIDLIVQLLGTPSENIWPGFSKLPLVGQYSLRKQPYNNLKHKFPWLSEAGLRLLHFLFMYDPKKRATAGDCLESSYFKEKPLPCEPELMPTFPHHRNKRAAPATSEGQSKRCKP

For the molecule `CCOc1cc(N2CCC(O)CC2)ccc1Nc1ncc2c(n1)N(C)c1ccccc1C(=O)N2C`, the Activity in series [1] was found to be 29%; in series [20], 2.5 g/dL. In addition, the IC50 in series [2] was 49 µM; in [3], more than 50 µM; in series [4], more than 50 µM; in [5], more than 50 µM; in series [6], more than 50 µM; in series [7], more than 50 µM. The inhibition in [8] was 0.8%; in series [9], 10.7%; in [10], 28.1%; in series [11], 11.3%; in [13], -0.4%; in [14] it was -1.9%. For the same molecule, the inhibition in [15] was -7.5%; in [16] it was 6.1%; on Ephrin type-A receptor 2 it was -7.6%; in series [17] it was -6.5%. Besides, in series [12], the inhibition at 50 µM came out at 2.5%. The Tmax in series [18] worked out at 30 min. In series [19], this molecule yielded a concentration at 96 h of 9 µM. The outcome in the series on HeLa and in the series on Lewis lung carcinoma was Active.
